Measurements as given in ChEMBL document CHEMBL3351938, “C5-Alkyl-2-methylurea-Substituted Pyridines as a New Class of Glucokinase Activators” (ACS Med Chem Lett, 2014).
≈ marks a conversion by molar mass, not a printed value.

Tests used:
[1] = Drug metabolism in human liver microsomes assessed as compound turnover at 1 uM after 30 mins; format: ADME; conditions: read-out: Drug metabolism
Summary of the method: (§1)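 Test compound at 1 μM initial concentration was incubated with 0.25 mg/mL rat or human liver microsomes for 30 min at 37 °C; percent turnover is the percentage of parent metabolized.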

Hexokinase-4 [2] = target: T1, Hexokinase-4 (Homo sapiens, UniProt P35557); assay: Activation of human recombinant Glucokinase measured over 5 mins by G6-PD coupled assay in presence of 5 mM glucose
T1 sequence (P35557 whole entry): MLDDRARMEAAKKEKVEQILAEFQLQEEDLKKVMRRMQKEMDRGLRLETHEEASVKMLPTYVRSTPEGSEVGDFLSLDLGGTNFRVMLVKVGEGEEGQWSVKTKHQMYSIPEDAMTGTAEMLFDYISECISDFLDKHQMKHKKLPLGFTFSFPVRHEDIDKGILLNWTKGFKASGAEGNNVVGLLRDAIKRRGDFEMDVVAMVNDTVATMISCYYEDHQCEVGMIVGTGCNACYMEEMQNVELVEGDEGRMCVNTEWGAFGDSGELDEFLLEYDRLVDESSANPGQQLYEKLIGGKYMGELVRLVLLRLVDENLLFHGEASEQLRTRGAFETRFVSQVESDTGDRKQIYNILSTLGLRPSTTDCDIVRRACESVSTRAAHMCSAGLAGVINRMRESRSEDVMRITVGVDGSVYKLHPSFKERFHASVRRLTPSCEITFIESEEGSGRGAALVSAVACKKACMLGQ
Summary of the method: (§2)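 Recombinant human GK; glucose held at 5 mM for EC₅₀ determination; run in duplicate (n = 2).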

[3] = Drug metabolism in rat liver microsomes assessed as compound turnover at 1 uM after 30 mins; format: ADME; conditions: read-out: Drug metabolism; summary of the method: as §1
Mus musculus [4] = assay: Antidiabetic activity in C57Bl/6 mouse assessed as reduction in blood glucose AUC at 10 mg/kg, po administered 30 mins prior glucose challenge by oral glucose tolerance test; format: functional; design: scale not given: the % may be the effect or the level left
Summary of the method: (§3)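 Oral dose–response OGTT in C57Bl/6 mice at 3, 10 and 30 mg/kg; blood glucose area-under-curve assessed; significance versus vehicle by two-way ANOVA.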

[5] = Clearance in rat at 1 mg/kg, iv; format: ADME, organism-based; design: dose 1 mg/kg, route intravenous; conditions: in vivo
Summary of the method: (§4)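 Rats: IV dose 1 mg/kg, n = 3; PO dose 10 mg/kg, n = 3.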

[6] = Oral bioavailability in mouse at 10 mg/kg; format: ADME, organism-based; conditions: in vivo
Summary of the method: (§5)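 Mice: IV dose 1 mg/kg, n = 3; PO dose 10 mg/kg, n = 3.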

[7] = Half life in rat at 1 mg/kg, iv; format: ADME, organism-based; design: dose 1 mg/kg, route intravenous; conditions: in vivo; summary of the method: as §4
[8] = Drug metabolism in human primary hepatocytes; format: ADME, cell-based, Hepatocyte; conditions: read-out: Drug metabolism
[9] = Oral bioavailability in rat at 10 mg/kg; format: ADME, organism-based; conditions: in vivo; summary of the method: as §4
[10] = Volume of distribution at steady state in rat at 1 mg/kg, iv; format: ADME, organism-based; design: dose 1 mg/kg, route intravenous; conditions: in vivo, read-out: Vdss; summary of the method: as §4
Mus musculus [11] = assay: Antidiabetic activity in C57Bl/6 mouse assessed as reduction in blood glucose AUC at 3 mg/kg, po administered 30 mins prior glucose challenge by oral glucose tolerance test; format: functional; design: scale not given: the % may be the effect or the level left; summary of the method: as §3
[12] = Solubility of the compound in PBS buffer at 7.4; format: physicochemical; conditions: pH 7.4
[13] = Clearance in mouse at 1 mg/kg, iv; format: ADME, organism-based; design: dose 1 mg/kg, route intravenous; conditions: in vivo; summary of the method: as §5
[14] = AUC in rat at 10 mg/kg, po; format: ADME, organism-based; design: dose 10 mg/kg, route oral; conditions: plasma; summary of the method: as §4
[15] = Half life in mouse at 1 mg/kg, iv; format: ADME, organism-based; design: dose 1 mg/kg, route intravenous; conditions: in vivo; summary of the method: as §5
[16] = AUC in mouse at 10 mg/kg, po; format: ADME, organism-based; design: dose 10 mg/kg, route oral; conditions: plasma; summary of the method: as §5
Mus musculus [17] = assay: Antidiabetic activity in C57Bl/6 mouse assessed as reduction in plasma glucose level at 30 mg/kg, po administered 30 mins prior glucose challenge measured 1.5 to 2 hrs post dose by oral glucose tolerance test; format: functional; summary of the method: as §3
[18] = Volume of distribution at steady state in mouse at 1 mg/kg, iv; format: ADME, organism-based; design: dose 1 mg/kg, route intravenous; conditions: in vivo, read-out: Vdss; summary of the method: as §5
[19] = Plasma protein binding in rat; format: ADME, cell-free; conditions: read-out: PPB
[20] = Plasma protein binding in mouse; format: ADME; conditions: read-out: PPB (converted)
[21] = Permeability across pig LLC-PK cells; format: ADME, cell-based, Sus scrofa; conditions: LLC-PK1, read-out: permeability
[22] = Oral bioavailability in mouse at 5 mg/kg; format: ADME, organism-based; conditions: in vivo
[23] = AUC in mouse at 5 mg/kg, po; format: ADME, organism-based; design: dose 5 mg/kg, route oral; conditions: plasma
[24] = Clearance in rat at 0.5 mg/kg, iv; format: ADME, organism-based; design: dose 0.5 mg/kg, route intravenous; conditions: in vivo
Mus musculus [25] = assay: Hypoglycemic activity in fed C57Bl/6 mouse assessed as change in blood glucose level at 10 to 30 mg/kg, po followed by food withdrawal for 4 hrs measured 30 to 240 mins post dose by normoglycemic glucose lowering test; format: ADME, organism-based; design: route oral; conditions: in vivo
Summary of the method: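 Fed male C57Bl/6 mice dosed orally with vehicle or compound (10 or 30 mg/kg) without glucose challenge, then food removed for 4 h; blood glucose sampled at various time points; two-way ANOVA versus vehicle.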

[26] = Plasma protein binding in human; format: ADME, cell-free; conditions: read-out: PPB (converted)
[27] = AUC in rat at 2 mg/kg, po; format: ADME, organism-based; design: dose 2 mg/kg, route oral; conditions: plasma
Canis familiaris [28] = assay: AUC in dog at 2 mg/kg, po; conditions: in vivo
[29] = Half life in dog at 0.5 mg/kg, iv; conditions: in vivo
Canis familiaris [30] = assay: Clearance in dog at 0.5 mg/kg, iv; conditions: in vivo
Canis familiaris [31] = assay: Oral bioavailability in dog at 2 mg/kg; conditions: in vivo
Hexokinase-4 [32] = target: T1, Hexokinase-4; assay: Activation of human recombinant Glucokinase measured over 5 mins by G6-PD coupled assay in presence of 5 mM glucose and 4% HSA; summary of the method: as §2
[33] = Volume of distribution at steady state in rat at 0.5 mg/kg, iv; format: ADME, organism-based; design: dose 0.5 mg/kg, route intravenous; conditions: in vivo, read-out: Vdss
[34] = Half life in rat at 0.5 mg/kg, iv; format: ADME, organism-based; design: dose 0.5 mg/kg, route intravenous; conditions: in vivo
Mus musculus [35] = assay: Antidiabetic activity in fasted ob/ob mouse assessed as reduction in blood glucose AUC at 10 mg/kg, po administered 30 mins prior glucose challenge by oral glucose tolerance test relative to control; format: functional; design: scale not given: the % may be the effect or the level left
Summary of the method: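 OGTT in fasted ob/ob mice with oral doses of 0.3, 1, 3 and 10 mg/kg; blood glucose AUC compared to vehicle by two-way ANOVA.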

[36] = Oral bioavailability in rat at 2 mg/kg; format: ADME, organism-based; conditions: in vivo
[37] = Volume of distribution at steady state in dog at 0.5 mg/kg, iv; conditions: in vivo, read-out: Vdss

SMILES | metabolised at 0.5 h, 1 µM [1] [%] | EC50 (Hexokinase-4 [2]) [nM] | metabolised at 0.5 h, 1 µM [3] [%] | further results
CCOCCc1cnc(NC(=O)NC)c(Oc2cccnc2CC)c1 | 21 | 590 | 76 | –
CCc1ncccc1Oc1cc(CCCC(C)(C)O)cnc1NC(=O)NC | 31 | 110 | 17 | –
CCc1ncccc1Oc1cc(CCCCOC)cnc1NC(=O)NC | 23 | 110 | 41 | –
CCn1nccc1Oc1cc(C[C@H]2C[C@](C)(O)C2)cnc1NC(=O)NC | – | – | – | fraction unbound [19]: 0.5; fraction unbound [20]: 0.44; Papp [21]: 32.4 ×10⁻⁶ cm/s; bioavailability [22]: 44%; AUC [23]: 6.84 µM·h; clearance [24]: 26.7 mL/min/kg; Activity (Mus musculus [25]): Non-toxic; fraction unbound [26]: 0.44; AUC [27]: 0.39 µM·h; AUC (Canis familiaris [28]): 6.4 µM·h; half-life [29]: 5.5 h; CL (Canis familiaris [30]): 10.7 mL/min/kg; F (Canis familiaris [31]): 72%; EC50 (Hexokinase-4 [32]): 280 nM; Vd [33]: 0.8 L/kg; half-life [34]: 2 h; Activity (Mus musculus [35]): 43%; bioavailability [36]: 9%; Vd [37]: 2.2 L/kg
CCc1ncccc1Oc1cc(CC2CCOCC2)cnc1NC(=O)NC | – | 290 | – | –
CNC(=O)Nc1ncc(CC2CCOCC2)cc1Oc1ccnn1C(C)C | – | 2760 | – | –
CCn1nccc1Oc1cc(C(O)C2CCOCC2)cnc1NC(=O)NC (centres undefined) | – | 16800 | – | –
CCn1nccc1Oc1cc(CCCC(C)(C)O)cnc1NC(=O)NC | 10 | 370 | 10 | –
CCc1ncccc1Oc1cc(CC(C)C)cnc1NC(=O)NC | 56 | 120 | 95 | –
CCc1ncccc1Oc1cc(CCCCO)cnc1NC(=O)NC | 20 | 350 | 33 | –
CCn1nccc1Oc1cc(CCCCOC)cnc1NC(=O)NC | 10 | 460 | 31 | –
CCc1ncccc1Oc1cc(CC2CCCCC2)cnc1NC(=O)NC | 99 | 14 | 95 | –
CCn1nc(COC)cc1Oc1cc(CC2CCOCC2)cnc1NC(=O)NC | – | 820 | – | –
CCc1ncccc1Oc1cc(CCCOC)cnc1NC(=O)NC | – | 440 | – | –
CCn1nccc1Oc1cc(CN2CCOCC2)cnc1NC(=O)NC | – | 7980 | – | –
CCc1ncccc1Oc1cc(CCO)cnc1NC(=O)NC | 10 | 1590 | 10 | –

Continued, in another order:

metabolised at 0.5 h, 1 µM [1] [%] | EC50 (Hexokinase-4 [2]) [nM] | metabolised at 0.5 h, 1 µM [3] [%] | SMILES | further results
– | 490 | – | CCn1nccc1Oc1cc(C[C@H]2CCO[C@H](COC)C2)cnc1NC(=O)NC | –
– | 350 | – | CCn1nccc1Oc1cc(C[C@@H]2CCO[C@@H](COC)C2)cnc1NC(=O)NC | –
– | 97 | – | CCn1nccc1Oc1cc(C[C@H]2CC[C@@](C)(O)CC2)cnc1NC(=O)NC | –
10 | 350 | 25 | CCn1nccc1Oc1cc(CC2CCOCC2)cnc1NC(=O)NC | Activity (Mus musculus [4]): 32%; clearance [5]: 25 mL/min/kg; bioavailability [6]: 81%; half-life [7]: 0.41 h; metabolised [8]: 15%; bioavailability [9]: 19%; Vd [10]: 0.8 L/kg; Activity (Mus musculus [11]): 15%; solubility [12]: 718 µg/mL (≈ 2000 µM); clearance [13]: 28.3 mL/min/kg; AUC [14]: 3.51 µM·h; half-life [15]: 0.72 h; AUC [16]: 13.3 µM·h; Activity (Mus musculus [17]): 77 mg/dL; Vd [18]: 1.5 L/kg
– | 500 | – | CCn1nccc1Oc1cc(C[C@H]2C[C@H](O)C2)cnc1NC(=O)NC | –
– | 530 | – | CCn1nccc1Oc1cc(C[C@H]2C[C@@H](O)C2)cnc1NC(=O)NC | –
– | 710 | – | CCn1nccc1Oc1cc(C[C@H]2C[C@@](C)(O)C2)cnc1NC(=O)NC | –
– | 110 | – | CCn1nccc1Oc1cc(C[C@H]2CC[C@](C)(O)CC2)cnc1NC(=O)NC | –
– | 68 | – | CCn1nccc1Oc1cc(C[C@H]2CC[C@H](O)CC2)cnc1NC(=O)NC | –
– | 120 | – | CCn1nccc1Oc1cc(C[C@H]2CC[C@@H](O)CC2)cnc1NC(=O)NC | –
